Source: ChEMBL document CHEMBL5390295, “Isolinderalactone Ameliorates the Pathology of Alzheimer's Disease by Inhibiting the JNK Signaling Pathway” (2023)
Calls of active or inactive are those of the source.

Tests used:
PC-12 [1] = assay: Neuroprotective activity against Abeta1-42 induced rat PC12 cells assessed as reduction in LDH release at 10 uM preincubated for 3 hrs followed by Abeta1-42 induction and measured after 24 hrs by LDH release assay; type: functional, cell-based; conditions: time 27.0 hrs
Outline: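 PC12 cells were pretreated 3 h with 10 μM, then incubated 24 h with or without 10 μM Aβ1–42. LDH released into the supernatant was measured.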

PC-12 [2] = assay: Neuroprotective activity in rat PC12 cells assessed as reversal of Abeta1-42 induced caspase-3 activation at 10 uM preincubated for 3 hrs followed by Abeta1-42 induction and measured after 24 hrs by Western blot analysis; type: functional, cell-based; conditions: time 27.0 hrs
Outline: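 PC12 cells (DMEM, 10% FBS, 37 °C, 5% CO2) pretreated 3 h, then given 10 μM Aβ1–42 oligomer (10 mM DMSO stock aged 7 days at 37 °C, diluted in medium) for 24 h. RIPA lysates were blotted on PVDF, blocked in 5% BSA/TBST, and probed overnight at 4 °C for cleaved caspase-3 (1:1000), then HRP secondary. Band intensity was quantified; mean ± SEM of three experiments.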

Mus musculus [3] = assay: Anti-alzheimer activity against APP/PS1 dE9 double transgenic mouse model assessed as increase in platform crossings at 10 mg/kg, ip administered once daily for 30 consecutive days […] by morris water maze test; type: functional, organism-based
Outline: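 Female APP/PS1 mice, 10 months old, about 30 g, 10 per group. Dosing was intraperitoneal in 1× PBS, once daily for one month (1 or 10 mg/kg test; 5 mg/kg donepezil). WT and untreated APP/PS1 controls got PBS. Morris water maze: training days 1–4, averaged escape latency. Day-5 probe trial ran 60 s with the platform removed, recording platform crossings and time per quadrant. Mean ± SEM.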

Mus musculus [4] = assay: Anti-alzheimer activity in cortex of APP/PS1 dE9 double transgenic mouse model assessed as reduction in neuronal apoptosis at 1 to 10 mg/kg, ip administered once daily for 30 consecutive days by immunofluorescence analysis; type: functional, organism-based; conditions: dose 1-10 mg/kg, time 30.0 day
Outline: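 Brains from dosed female APP/PS1 mice (10 months) were fixed in 4% paraformaldehyde at 4 °C for 24–48 h, taken through a sucrose gradient and OCT, and cut into 15 μm sections. Sections were permeabilized with 0.3% Triton X-100, blocked in 10% BSA for 1 h, and incubated with primary antibody overnight at 4 °C (1:200). Secondary was 1:500 for 1 h at 25 °C, with DAPI counterstain and confocal imaging, in triplicate.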

Measured: Activity

C=C[C@@]1(C)Cc2occ(C)c2[C@@H]2OC(=O)C(=C)[C@@H]21 [ISOLINDERALACTONE]
active: all assays above
